Results: ChEMBL document CHEMBL3351319, “Synthesis, biological evaluation and 3D-QSAR study of novel 4,5-dihydro-1H-pyrazole thiazole derivatives as BRAF(V⁶⁰⁰E) inhibitors” (Bioorg Med Chem, 2015)

Assays:
[1] = Inhibition of full-length GST-tagged mouse BRAF V600E mutant using MEK1 as substrate preincubated for 1 hr
In short: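 Mouse full-length GST-tagged BRAF V600E (7.5 ng) pre-incubated 1 h at room temperature with compound in assay dilution buffer. Reaction started by adding 200 ng His-tagged full-length human MEK1, 200 µM ATP (0.8 µCi hot ATP) and 30 mM MgCl2, then run 25 min at room temperature. Quenched with LDS buffer and heated 5 min at 70 °C. Products separated on 4-12% gel, which was dried and read on a phosphor screen. No-enzyme and no-inhibitor controls included, triplicate.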

[2] = Antiproliferative activity against human WM266.4 cells after 48 hrs by MTT assay; assay type: functional, cell-based; conditions: WM 266-4, 48 h
In short: (§1)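 Cells grown to log phase in RPMI 1640 with 10% FBS, seeded at 2 × 10^4 cells/mL and left 24 h at 37 °C, 5% CO2. Compounds added at pre-set concentrations, sorafenib as positive control, 48 h exposure. MTT (2.5 mg/mL in PBS) added for 4 h, then SDS-isobutanol-HCl extraction overnight at 37 °C. OD read at 570 nm. Three replicate wells per concentration, each assay run at least three times.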

[3] = system: MCF7; assay: Antiproliferative activity against human MCF7 cells after 48 hrs by MTT assay; assay type: functional, cell-based; conditions: MCF7, 48 h; in short: as §1
[4] = system: WM 266-4; assay: Induction of apoptosis in human WM266.4 cells assessed as necrotic cells at 3 uM after 48 hrs using annexin V-FITC/PI by flow cytometry (reference value: 1.26 %); assay type: functional
[5] = system: WM 266-4; assay: Induction of apoptosis in human WM266.4 cells assessed as early apoptotic cells at 3 uM after 48 hrs using annexin V-FITC/PI by flow cytometry (reference value: 5.79 %); assay type: functional
[6] = system: MCF7; assay: Induction of apoptosis in human MCF7 cells assessed as late apoptotic cells at 3 uM after 48 hrs using annexin V-FITC/PI by flow cytometry (reference value: 5.12 %); assay type: functional
[7] = system: MCF7; assay: Induction of apoptosis in human MCF7 cells assessed as viable cells at 1 uM after 48 hrs using annexin V-FITC/PI by flow cytometry (reference value: 91.07 %); assay type: functional; conditions: MCF7, 48 h, read-out: Activity
[8] = system: WM 266-4; assay: Induction of apoptosis in human WM266.4 cells assessed as viable cells at 3 uM after 48 hrs using annexin V-FITC/PI by flow cytometry (reference value: 86.39 %); assay type: functional; conditions: WM 266-4, 48 h, read-out: Activity
[9] = system: MCF7; assay: Induction of apoptosis in human MCF7 cells assessed as late apoptotic cells at 1 uM after 48 hrs using annexin V-FITC/PI by flow cytometry (reference value: 5.12 %); assay type: functional
[10] = system: WM 266-4; assay: Induction of apoptosis in human WM266.4 cells assessed as early apoptotic cells at 1 uM after 48 hrs using annexin V-FITC/PI by flow cytometry (reference value: 5.79 %); assay type: functional
[11] = system: MCF7; assay: Induction of apoptosis in human MCF7 cells assessed as viable cells at 3 uM after 48 hrs using annexin V-FITC/PI by flow cytometry (reference value: 91.07 %); assay type: functional; conditions: MCF7, 48 h, read-out: Activity
[12] = system: WM 266-4; assay: Induction of apoptosis in human WM266.4 cells assessed as late apoptotic cells at 3 uM after 48 hrs using annexin V-FITC/PI by flow cytometry (reference value: 6.56 %); assay type: functional
[13] = system: MCF7; assay: Induction of apoptosis in human MCF7 cells assessed as necrotic cells at 1 uM after 48 hrs using annexin V-FITC/PI by flow cytometry (reference value: 0.29 %); assay type: functional
[14] = system: WM 266-4; assay: Induction of apoptosis in human WM266.4 cells assessed as necrotic cells at 1 uM after 48 hrs using annexin V-FITC/PI by flow cytometry (reference value: 1.26 %); assay type: functional
[15] = system: WM 266-4; assay: Induction of apoptosis in human WM266.4 cells assessed as viable cells at 1 uM after 48 hrs using annexin V-FITC/PI by flow cytometry (reference value: 86.39 %); assay type: functional; conditions: WM 266-4, 48 h, read-out: Activity
[16] = system: MCF7; assay: Induction of apoptosis in human MCF7 cells assessed as necrotic cells at 3 uM after 48 hrs using annexin V-FITC/PI by flow cytometry (reference value: 0.29 %); assay type: functional
[17] = system: WM 266-4; assay: Induction of apoptosis in human WM266.4 cells assessed as late apoptotic cells at 1 uM after 48 hrs using annexin V-FITC/PI by flow cytometry (reference value: 6.56 %); assay type: functional
[18] = system: MCF7; assay: Induction of apoptosis in human MCF7 cells assessed as early apoptotic cells at 3 uM after 48 hrs using annexin V-FITC/PI by flow cytometry (reference value: 3.52 %); assay type: functional
[19] = system: MCF7; assay: Induction of apoptosis in human MCF7 cells assessed as early apoptotic cells at 1 uM after 48 hrs using annexin V-FITC/PI by flow cytometry (reference value: 3.52 %); assay type: functional

Structure (SMILES) | IC50 [1] | IC50 [3] | IC50 [2] | also measured
COc1ccc(-c2csc(N3N=C(c4ccc(Br)cc4)CC3c3cccs3)n2)cc1 (centres undefined) | 80 nM | 680 nM | 2010 nM | 
Cc1ccc(C2=NN(c3nc(-c4ccc(Br)cc4)cs3)C(c3cccs3)C2)cc1 (centres undefined) | 560 nM | 2010 nM | 18400 nM | 
Brc1ccc(C2=NN(c3nc(-c4ccccc4)cs3)C(c3cccs3)C2)cc1 (centres undefined) | 2190 nM | 6790 nM | 1870 nM | 
CNC(=O)c1cc(Oc2ccc(NC(=O)Nc3ccc(Cl)c(C(F)(F)F)c3)cc2)ccn1 [SORAFENIB] | 30 nM | 190 nM | 60 nM | 
COc1ccc(C2=NN(c3nc(-c4ccc(Br)cc4)cs3)C(c3cccs3)C2)cc1 (centres undefined) | 4010 nM | 21200 nM | 5870 nM | 
COc1ccc(C2=NN(c3nc(-c4ccc(OC)cc4)cs3)C(c3cccs3)C2)cc1 (centres undefined) | 5230 nM | 16200 nM | 31600 nM | 
FC(F)(F)c1ccc(-c2csc(N3N=C(c4ccc(Cl)cc4)CC3c3cccs3)n2)cc1 (centres undefined) | 50 nM | 160 nM | 120 nM | Activity [4]: 3.54%; Activity [5]: 47.19%; Activity [6]: 33.01%; viability at 1 µM [7]: 32.4%; viability at 3 µM [8]: 11%; Activity [9]: 27.25%; Activity [10]: 14.13%; viability at 3 µM [11]: 19.8%; Activity [12]: 38.25%; Activity [13]: 1.2%; Activity [14]: 0.09%; viability at 1 µM [15]: 68.2%; Activity [16]: 3.54%; Activity [17]: 17.54%; Activity [18]: 43.69%; Activity [19]: 39.15%
Clc1ccc(C2=NN(c3nc(-c4ccc(Br)cc4)cs3)C(c3cccs3)C2)cc1 (centres undefined) | 4780 nM | 14700 nM | 1450 nM | 
Fc1ccc(C2=NN(c3nc(-c4ccc(C(F)(F)F)cc4)cs3)C(c3cccs3)C2)cc1 (centres undefined) | 1010 nM | 1330 nM | 5120 nM | 
Fc1ccc(C2=NN(c3nc(-c4ccc(Br)cc4)cs3)C(c3cccs3)C2)cc1 (centres undefined) | 1860 nM | 8280 nM | 220 nM | 
COc1ccc(-c2csc(N3N=C(c4ccc(Cl)cc4)CC3c3cccs3)n2)cc1 (centres undefined) | 190 nM | 2480 nM | 1310 nM | 
Cc1ccc(C2=NN(c3nc(-c4ccc(C(F)(F)F)cc4)cs3)C(c3cccs3)C2)cc1 (centres undefined) | 6180 nM | 31500 nM | 2110 nM | 
Brc1ccc(C2=NN(c3nc(-c4ccc(Br)cc4)cs3)C(c3cccs3)C2)cc1 (centres undefined) | 8870 nM | 28300 nM | 13000 nM | 
COc1ccc(C2=NN(c3nc(-c4ccc(C(F)(F)F)cc4)cs3)C(c3cccs3)C2)cc1 (centres undefined) | 10900 nM | 45700 nM | 8110 nM | 

The remaining compounds from weak to strong by IC50 [1], led by results:

IC50 [1] | IC50 [3] | Structure (SMILES) | IC50 [2] | also measured
5120 nM | 14200 nM | COc1ccc(-c2csc(N3N=C(c4ccc(F)cc4)CC3c3cccs3)n2)cc1 (centres undefined) | 4420 nM | 
3880 nM | 18600 nM | Cc1ccc(C2=NN(c3nc(-c4ccccc4)cs3)C(c3cccs3)C2)cc1 (centres undefined) | 7520 nM | 
2090 nM | 7810 nM | FC(F)(F)c1ccc(-c2csc(N3N=C(c4ccc(Br)cc4)CC3c3cccs3)n2)cc1 (centres undefined) | 27400 nM | 
1110 nM | 9010 nM | COc1ccc(C2=NN(c3nc(-c4ccccc4)cs3)C(c3cccs3)C2)cc1 (centres undefined) | 2120 nM | 
670 nM | 2340 nM | Fc1ccc(C2=NN(c3nc(-c4ccccc4)cs3)C(c3cccs3)C2)cc1 (centres undefined) | 170 nM | 
110 nM | 4770 nM | COc1ccc(-c2csc(N3N=C(c4ccc(C)cc4)CC3c3cccs3)n2)cc1 (centres undefined) | 3770 nM | 
90 nM | 190 nM | Clc1ccc(C2=NN(c3nc(-c4ccccc4)cs3)C(c3cccs3)C2)cc1 (centres undefined) | 2190 nM | 
